{"source": "paper PMC4264455", "about": "(British Journal of Cancer, 2014)", "key": {"[1]": {"test_system": "patients with advanced refractory solid tumours or non-Hodgkin's lymphoma", "test": "Phase I dose escalation: safety, tolerability, DLT and adverse events", "format": "in vivo, human"}, "[2]": {"test_system": "human cancer cell lines", "conditions": "in vitro studies; ref Squires et al, 2010; cited from earlier work"}, "[3]": {"test_system": "patients with refractory solid tumors", "conditions": "ref Mahadevan et al, 2011, cited from earlier work"}, "[4]": {"test_system": "advanced solid malignancies or non-Hodgkin's lymphoma", "test": "Anti-tumour activity", "format": "in vivo, human", "procedure,_shortened": "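Test compound given as a 1-h IV infusion on days 1, 4, 8 and 11 every 3 weeks, at 14.4–32.4 mg m−2. Radiological assessment was done after every two cycles. Response was graded by RECIST version 1.1. Treatment continued until progression, unacceptable toxicity or consent withdrawal.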"}, "[5]": {"test": "Pharmacokinetic analysis of plasma AT7519 after first 1-h intravenous infusion", "format": "in vivo, human"}, "[6]": {"test_system": "markers of CDK activity in tumour biopsies", "test": "Pharmacodynamic analysis of tumour biopsies", "format": "in vivo, human", "conditions": "three patients at RP2D, pre-dose vs 24 h after end of infusion", "procedure,_shortened": "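Tumour biopsies were taken at 27.0 mg m−2, before dosing and 24 h after the end of a 1-h IV infusion. Samples were immunostained for PCNA, phospho-NPM and Ki67. Read-out was the estimated percentage of positively stained tumour cells.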"}, "[7]": {"test_system": "CDK4", "conditions": "ref Squires et al, 2009; cited from earlier work"}, "[8]": {"conditions": "1-h intravenous infusion on days 1, 4, 8 and 11 every 3 weeks"}, "[9]": {"conditions": "five consecutive days every 3 weeks"}, "[10]": {"conditions": "19 patients evaluable for efficacy"}, "[11]": {"conditions": "1-h intravenous infusion, day 1 cycle 1, 29 patients"}}, "note": "Entries after “also recorded” stand apart in the source; their conditions may differ.", "data": [{"molecule": "O=C(NC1CCNCC1)c1n[nH]cc1NC(=O)c1c(Cl)cccc1Cl", "note": "[AT7519, N-(4-piperidinyl)-4-(2,6-dichlorobenzoylamino)-1H-pyrazole-3-carboxamide]", "values": [{"measurement": "Neutropenia: No. of patients with AEs of any grade", "setting": "[1]; 32.4 mg m^−2 (n=5)", "value": "1 No. of patients"}, {"measurement": "Thrombocytopenia: No. of patients with AEs of any grade", "setting": "[1]; 32.4 mg m^−2 (n=5)", "value": "2 No. of patients"}, {"measurement": "Vomiting: No. of patients with AEs of any grade", "setting": "[1]; 32.4 mg m^−2 (n=5)", "value": "5 No. of patients"}, {"measurement": "maximum tolerated dose", "setting": "[1]; [8]", "value": 32.4, "unit": "mg m^−2"}, {"measurement": "recommended phase II dose (RP2D)", "setting": "[1]; [8]", "value": 27.0, "unit": "mg m^−2"}, {"measurement": "ALP elevation: Any grade AE No. of patients (%)", "setting": "[1]; all dose levels (N=32)", "value": "20 (62.5) No. of patients (%)"}, {"measurement": "ALP elevation: Grade 3/4 AE No. of patients (%)", "setting": "[1]; all dose levels (N=32)", "value": "5 (15.6) No. of patients (%)"}, {"measurement": "AST elevation: Any grade AE No. of patients (%)", "setting": "[1]; all dose levels (N=32)", "value": "16 (50.0) No. of patients (%)"}, {"measurement": "AST elevation: Grade 3/4 AE No. of patients (%)", "setting": "[1]; all dose levels (N=32)", "value": "3 (9.4) No. of patients (%)"}, {"measurement": "Anaemia: Any grade AE No. of patients (%)", "setting": "[1]; all dose levels (N=32)", "value": "28 (87.5) No. of patients (%)"}, {"measurement": "Anaemia: Grade 3/4 AE No. of patients (%)", "setting": "[1]; all dose levels (N=32)", "value": "1 (3.1) No. of patients (%)"}, {"measurement": "Anorexia: Any grade AE No. of patients (%)", "setting": "[1]; all dose levels (N=32)", "value": "4 (12.5) No. of patients (%)"}, {"measurement": "Anorexia: Grade 3/4 AE No. of patients (%)", "setting": "[1]; all dose levels (N=32)", "value": "0 No. of patients (%)"}, {"measurement": "Creatinine elevation: Any grade AE No. of patients (%)", "setting": "[1]; all dose levels (N=32)", "value": "5 (15.6) No. of patients (%)"}, {"measurement": "Creatinine elevation: Grade 3/4 AE No. of patients (%)", "setting": "[1]; all dose levels (N=32)", "value": "1 (3.1) No. of patients (%)"}, {"measurement": "Diarrhoea: Any grade AE No. of patients (%)", "setting": "[1]; all dose levels (N=32)", "value": "5 (15.6) No. of patients (%)"}, {"measurement": "Diarrhoea: Grade 3/4 AE No. of patients (%)", "setting": "[1]; all dose levels (N=32)", "value": "0 No. of patients (%)"}, {"measurement": "Fatigue: Any grade AE No. of patients (%)", "setting": "[1]; all dose levels (N=32)", "value": "17 (53.1) No. of patients (%)"}, {"measurement": "Fatigue: Grade 3/4 AE No. of patients (%)", "setting": "[1]; all dose levels (N=32)", "value": "3 (9.4) No. of patients (%)"}, {"measurement": "Hyperglycaemia (random): Any grade AE No. of patients (%)", "setting": "[1]; all dose levels (N=32)", "value": "12 (37.5) No. of patients (%)"}, {"measurement": "Hyperglycaemia (random): Grade 3/4 AE No. of patients (%)", "setting": "[1]; all dose levels (N=32)", "value": "2 (6.3) No. of patients (%)"}, {"measurement": "Infection without neutropenia: Any grade AE No. of patients (%)", "setting": "[1]; all dose levels (N=32)", "value": "6 (18.8) No. of patients (%)"}, {"measurement": "Infection without neutropenia: Grade 3/4 AE No. of patients (%)", "setting": "[1]; all dose levels (N=32)", "value": "1 (3.1) No. of patients (%)"}, {"measurement": "Lymphopenia: Any grade AE No. of patients (%)", "setting": "[1]; all dose levels (N=32)", "value": "27 (84.4) No. of patients (%)"}, {"measurement": "Lymphopenia: Grade 3/4 AE No. of patients (%)", "setting": "[1]; all dose levels (N=32)", "value": "12 (37.5) No. of patients (%)"}, {"measurement": "Mucositis: Any grade AE No. of patients (%)", "setting": "[1]; all dose levels (N=32)", "value": "17 (53.1) No. of patients (%)"}, {"measurement": "Mucositis: Grade 3/4 AE No. of patients (%)", "setting": "[1]; all dose levels (N=32)", "value": "3 (9.4) No. of patients (%)"}, {"measurement": "Nausea: Grade 3/4 AE No. of patients (%)", "setting": "[1]; all dose levels (N=32)", "value": "0 No. of patients (%)"}, {"measurement": "Neutropenia: Any grade AE No. of patients (%)", "setting": "[1]; all dose levels (N=32)", "value": "5 (15.6) No. of patients (%)"}, {"measurement": "Neutropenia: Grade 3/4 AE No. of patients (%)", "setting": "[1]; all dose levels (N=32)", "value": "1 (3.1) No. of patients (%)"}, {"measurement": "Thrombocytopenia: Any grade AE No. of patients (%)", "setting": "[1]; all dose levels (N=32)", "value": "9 (28.1) No. of patients (%)"}, {"measurement": "Thrombocytopenia: Grade 3/4 AE No. of patients (%)", "setting": "[1]; all dose levels (N=32)", "value": "0 No. of patients (%)"}, {"measurement": "Vomiting: Any grade AE No. of patients (%)", "setting": "[1]; all dose levels (N=32)", "value": "11 (34.4) No. of patients (%)"}, {"measurement": "Vomiting: Grade 3/4 AE No. of patients (%)", "setting": "[1]; all dose levels (N=32)", "value": "0 No. of patients (%)"}, {"measurement": "patients with anaemia", "setting": "[1]; any grade, all dose levels", "value": 87.5, "unit": "%"}, {"measurement": "patients with fatigue", "setting": "[1]; any grade, all dose levels", "value": 53.1, "unit": "%"}, {"measurement": "patients with lymphopenia", "setting": "[1]; any grade, all dose levels", "value": 84.4, "unit": "%"}, {"measurement": "patients with mucositis", "setting": "[1]; any grade, all dose levels", "value": 53.1, "unit": "%"}, {"measurement": "patients with nausea", "setting": "[1]; any grade, all dose levels", "value": 31.7, "unit": "%"}, {"measurement": "patients with vomiting", "setting": "[1]; any grade, all dose levels", "value": 34.4, "unit": "%"}, {"measurement": "No. of patients with DLT", "setting": "[1]; dose level 14.4 mg m^−2, 5 patients treated, days 1, 4, 8, 11 every 3 weeks", "value": "No DLTs and none"}, {"measurement": "patients experienced grade 3 fatigue and mucositis", "setting": "[1]; grade 3, all dose levels", "value": "< 10", "unit": "%"}, {"measurement": "grade 3 or 4 elevation of alkaline phosphatase", "setting": "[1]; grade 3 or 4, all dose levels", "value": 15.6, "unit": "%"}, {"measurement": "grade 3 or 4 elevation of aspartate transaminase", "setting": "[1]; grade 3 or 4, all dose levels", "value": 9.4, "unit": "%"}, {"measurement": "patients developing grade 3 or 4 lymphopenia", "setting": "[1]; grade 3 or 4, all dose levels", "value": 37.5, "unit": "%"}, {"measurement": "patients with grade 3 or 4 fatigue and mucositis", "setting": "[1]; grade 3 or 4, all dose levels", "value": 9, "unit": "%"}, {"measurement": "concentrations at which anti-cancer activities were observed", "setting": "[2]", "value": "above 100 ng ml^−1"}, {"measurement": "dose at which one patient death from QTc prolongation was reported", "setting": "[3]; [9]", "value": 34, "unit": "mg m^−2 per day"}, {"measurement": "minimal effective biological dose", "setting": "[3]; [9]", "value": 28.8, "unit": "mg m^−2 per day"}, {"measurement": "dose at which dose-limiting toxicity (DLT) was initially seen", "setting": "[3]; × 5 days", "value": 14.4, "unit": "mg m^−2 per day"}, {"measurement": "complete or partial response", "setting": "[4]; [10]", "value": "no complete or partial response; also recorded: no partial response"}, {"measurement": "patients with progressive disease as best response", "setting": "[4]; [10]", "value": "nine"}, {"measurement": "duration of durable stable disease in one patient", "setting": "[4]; one patient with metastatic rectal cancer, 10 cycles", "value": 11.1, "unit": "months"}, {"measurement": "median duration of stable disease", "setting": "[4]; ten patients with stable disease", "value": 3.3, "unit": "months"}, {"measurement": "plasma clearance", "setting": "[5]; [11]", "value": "0.28±0.26", "unit": "l min^−1 m^−2"}, {"measurement": "volume of distribution", "setting": "[5]; [11]", "value": "289±218", "unit": "l m^−2"}, {"measurement": "dose dependence of Cmax and plasma exposures", "setting": "[5]; 14.4 to 32.4 mg m^−2", "value": "apparent dose proportional increase; also recorded: linear pharmacokinetics"}, {"measurement": "Cmax", "setting": "[5]; human, plasma, intravenous, 27 mg", "value": "0.591 ± 0.358", "unit": "µg/mL"}, {"measurement": "half-life", "setting": "[5]; human, plasma, iv", "value": "13.1 ± 4", "unit": "h"}, {"measurement": "changes in proliferating cell nuclear antigen, pNPM and Ki67", "setting": "[6]", "value": "no consistent changes"}, {"measurement": "IC50", "setting": "[7]", "value": 0.1, "unit": "µM"}]}]}
